Results on one compound are retold here after ChEMBL document CHEMBL4715770, “Inhibition of Low Molecular Weight Protein Tyrosine Phosphatase by an Induced-Fit Mechanism” (J Med Chem, 2016).

The test concerns the target T1, Low molecular weight phosphotyrosine protein phosphatase (Homo sapiens, UniProt P24666).
T1 sequence (P24666 whole entry): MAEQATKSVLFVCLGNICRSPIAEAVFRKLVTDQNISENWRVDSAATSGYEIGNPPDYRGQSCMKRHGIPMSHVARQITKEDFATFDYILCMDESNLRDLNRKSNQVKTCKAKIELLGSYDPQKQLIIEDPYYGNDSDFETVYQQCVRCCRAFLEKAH
Put plainly: Competitive inhibition of His-tagged LMW-PTP isoform A (unknown origin) expressed in Escherichia coli BL21 cells using para-nitrophenyl phosphate as substrate by Lineweaver-Burk plot analysis. The method, boiled down: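 Recombinant enzyme Ni-NTA purified (Tris pH 7.8, 500 mM NaCl, 250 mM imidazole elution), then Sephadex G75. pNPP hydrolysis in 50 mM 3,3-dimethylglutarate, pH 7.0, 25 °C. Enzyme added last to mixes of varied pNPP and inhibitor concentrations, 5-10 min, NaOH quench. p-nitrophenol read at 405 nm (ε 18,000 M-1cm-1), no-enzyme blank subtracted. Ki fitted by enzyme-kinetics regression.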

`O=C(Nc1nc2ccc([N+](=O)[O-])cc2s1)C(c1ccccc1)S(=O)(=O)O` (stereo unspecified) had a Ki of 1000 nM.

One may read the Ki as a dissociation constant, usually derived from enzyme kinetics or from competition with a known ligand. Low values mean tighter binding, high ones weaker binding.
